Test results taken from ChEMBL document CHEMBL3085733, “Modulation of the fibrillogenesis inhibition properties of two transthyretin ligands by halogenation” (J Med Chem, 2013).
pIC50, pKd: −log10 of the molar value.

Key:
[1] = Binding affinity to human recombinant TTR Y78F mutant after 5 mins by isothermal titration calorimetry
Summary of the method: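 Recombinant human TTR Y78F (E. coli-expressed), 20−30 μM in cell, in 100 mM potassium phosphate, KCl, 1 mM EDTA, 5% (v/v) DMSO, pH 7.6, filtered and degassed 5 min. Titrant was 500 μM ligand in the same buffer. One 0.5−1 μL injection, then 1.5−2 μL injections every 150 s, 25 °C. Dilution blanks subtracted; isotherms fitted to a two identical-site model to give Kd.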

Homo sapiens = species on record: Homo sapiens; assay: Inhibition of human recombinant TTR Y78F mutant-mediated fibrillogenesis at 40 uM after 30 mins by turbidimetric assay relative to control
Summary of the method: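 Y78F TTR turbidity assay: 30 min preincubation at 37 °C with 0−40 μM compound, then pH 4.2 acetate buffer (final 0.4 mg/mL TTR, 5% DMSO). A340 was monitored for 1.5 h at 37 °C. Initial rates were fitted to v0 = A + B·exp(−C[I]). RA% is the percentage reduction in fibril formation rate at high inhibitor concentration versus no inhibitor.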

[2] = Inhibition of human recombinant TTR Y78F mutant-mediated fibrillogenesis after 30 mins by turbidimetric assay
Summary of the method: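 Recombinant TTR Y78F (4 mg/mL in 20 mM potassium phosphate, 100 mM KCl, 1 mM EDTA, pH 7.6) was preincubated 30 min at 37 °C with 0−40 μM compound (final). Acid fibrillogenesis was started with pH 4.2 acetate buffer, giving final 0.4 mg/mL TTR and 5% DMSO. A340 was read every 1 min for 1.5 h at 37 °C. IC50 came from fitting initial rates to v0 = A + B·exp(−C[I]).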

O=C(O)c1cc(-c2ccc(F)cc2F)ccc1O [DIFLUNISAL]
pKd [1]: 5.94 | inhibition (Homo sapiens): 85% | pIC50 [2]: 4.74

Oc1c(Cl)cc(-c2cc(Cl)c(O)c(Cl)c2)cc1Cl
inhibition (Homo sapiens): 100% | pIC50 [2]: 5.68

N[C@@H](Cc1cc(I)c(Oc2cc(I)c(O)c(I)c2)c(I)c1)C(=O)O [LEVOTHYROXINE]
inhibition (Homo sapiens): 80%

O=[N+]([O-])c1ccc(O)c([N+](=O)[O-])c1 [2,4-DINITROPHENOL]
inhibition (Homo sapiens): 77% | pIC50 [2]: 4.70

O=C(O)c1ccccc1Nc1cc(F)cc(C(F)(F)F)c1
pKd [1]: 7.04 | inhibition (Homo sapiens): 91% | pIC50 [2]: 5.19

O=C(O)c1cc(-c2ccc(F)cc2F)cc(Cl)c1O
pKd [1]: 6.43 | inhibition (Homo sapiens): 89% | pIC50 [2]: 5.12

CC/C(=C(/CC)c1ccc(O)cc1)c1ccc(O)cc1 [DIETHYLSTILBESTROL]
inhibition (Homo sapiens): 67% | pIC50 [2]: 4.78

CC1=C(/C=C/C(C)=C/C=C/C(C)=C/C(=O)O)C(C)(C)CCC1 [TRETINOIN]
inhibition (Homo sapiens): 100% | pIC50 [2]: 5.09

O=C(O)c1ccccc1Nc1cc(I)cc(C(F)(F)F)c1
pKd [1]: 7.07 | inhibition (Homo sapiens): 94% | pIC50 [2]: 5.19

O=C(O)c1cc(-c2ccc(F)cc2F)cc(F)c1O
pKd [1]: 5.95 | inhibition (Homo sapiens): 87% | pIC50 [2]: 5.12

Oc1ccc(/C=C/c2cc(O)cc(O)c2)cc1 [RESVERATROL]
inhibition (Homo sapiens): 89% | pIC50 [2]: 5.35

O=C(O)c1ccccc1Nc1cc(Br)cc(C(F)(F)F)c1
pKd [1]: 7.19 | inhibition (Homo sapiens): 91% | pIC50 [2]: 5.23

O=C(O)Cc1cc(I)c(Oc2cc(I)c(O)c(I)c2)c(I)c1 [TETRAC]
inhibition (Homo sapiens): 93% | pIC50 [2]: 5.32

O=C(O)c1ccc(-c2cc(F)cc(F)c2)cc1
inhibition (Homo sapiens): 89% | pIC50 [2]: 4.97

O=C(O)c1cc(-c2ccc(F)cc2F)cc(I)c1O
pKd [1]: 7.06 | inhibition (Homo sapiens): 94%

O=C(O)c1ccccc1Nc1cccc(C(F)(F)F)c1 [FLUFENAMIC ACID]
pKd [1]: 6.96 | inhibition (Homo sapiens): 89% | pIC50 [2]: 5.21

O=C(O)c1cc(-c2ccc(F)cc2F)cc(Br)c1O
pKd [1]: 6.71 | inhibition (Homo sapiens): 88% | pIC50 [2]: 5.25

O=C(O)c1cc(-c2ccc(Cl)cc2Cl)ccc1O
inhibition (Homo sapiens): 75% | pIC50 [2]: 4.89

O=C(O)Cc1ccccc1Nc1c(Cl)cccc1Cl [DICLOFENAC]
inhibition (Homo sapiens): 74% | pIC50 [2]: 4.59

CC(C(=O)O)c1ccc(-c2ccccc2)c(F)c1 (stereo not given) [FLURBIPROFEN]
inhibition (Homo sapiens): 35% | pIC50 [2]: < 4.00

O=C(O)c1ccccc1Nc1cc(Cl)cc(C(F)(F)F)c1
pKd [1]: 7.07 | inhibition (Homo sapiens): 86% | pIC50 [2]: 5.22
